WT yeast gro inh = growth inhibition of WT yeast, mitochondrial fusion screen; inhibition, % at 10 µM; 2.1% of 190,000 active; AID 1362; mitochondrial fusion phenotypic screen, WT strain; in the data active = inhibition above about 58%; tested in S. cerevisiae
L major viab = reduces viability of Leishmania major promastigotes. resazurin fluorescence viability. 9% of 200,000 active. AID 1063. inhibition, % at 10 µM; in the data active = inhibition above about 50%;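 also: promastigotes grown with compound for 44 hours at 28 °C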
PMI act hi M6P = activators of human phosphomannose isomerase at near-saturating mannose 6-phosphate; P34949; coupled PMI enzyme assay, resazurin fluorescence, 20 min; active compounds read high; 1 = untreated enzyme, 0 = substrate-free blank; activation factor at 20 µM; 0.34% of 190,000 active; AID 1216;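 active = activation factor of 2 or more at 20 µM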
Target sequence (P34949 whole entry, looked up): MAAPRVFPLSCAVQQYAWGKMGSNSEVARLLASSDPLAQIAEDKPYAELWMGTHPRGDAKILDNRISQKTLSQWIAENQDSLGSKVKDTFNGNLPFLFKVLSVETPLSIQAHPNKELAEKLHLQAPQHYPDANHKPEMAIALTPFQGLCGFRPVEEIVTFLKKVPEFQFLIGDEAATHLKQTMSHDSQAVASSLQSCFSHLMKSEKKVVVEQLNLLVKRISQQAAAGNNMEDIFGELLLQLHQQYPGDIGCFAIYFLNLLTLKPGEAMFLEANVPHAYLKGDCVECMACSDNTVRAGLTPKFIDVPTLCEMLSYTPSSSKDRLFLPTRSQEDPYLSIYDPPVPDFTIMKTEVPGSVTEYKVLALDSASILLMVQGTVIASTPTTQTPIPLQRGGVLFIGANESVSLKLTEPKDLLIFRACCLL
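assay system = human phosphomannose isomerase with PGI, G6PDH, diaphorase coupling enzymes | quantity = 15 ng/mL PMI | incubation = enzyme reaction with compound 20 min at room temperature | medium = HEPES pH 7.4 buffer with MgCl2 and Tween-20 | compound dosing = one concentration, 20 µM, in 1% DMSO | measured by = Diaphorase-driven resazurin-to-resorufin fluorescence, excitation 544, emission 590 nm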
Diaphorase act = activates diaphorase or chemically reduces, flagging diaphorase assay artifacts. Diaphorase/resazurin coupled assay, resorufin fluorescence, 16 min; active compounds read high; 1 = vehicle wells, 0 = NADH-free wells. activation factor at 20 µM. 0.005% of 190,000 active;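 active = diaphorase activity raised at least twofold by the compound at 20 µM; inactive = activation factor below 2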
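Material: Purified diaphorase enzyme from Clostridium kluyveri | Buffer or medium: 50 mM HEPES pH 7.4 with 4.542 mM MgCl2, 0.005% Tween 20 | Times: 16 min enzyme reaction, ambient temperature | Signal: Red resorufin fluorescence at 544/590 nm excitation/emission | Measure: Increased resorufin signal from activators or reducing compounds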
PMI activator = activators of human phosphomannose isomerase; P34949; purified human PMI, coupled resazurin fluorescence, 20 min; active compounds read high; 1 = vehicle control, 0 substrate-free wells; activation factor at 20 µM; 0.005% of 190,000 active; AID 1214;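 active = activation factor of 2 or more at 20 µM, relative to plate controls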
Active calls of the source: *; . = no result given. Most compounds without a hit are left out; they make up all but 10% or so of the library.

SMILES	WT yeast gro inh	L major viab	PMI act hi M6P	Diaphorase act	PMI activator
O=S(=O)(N/N=C\C=C\c1ccccc1)c1ccc(Br)cc1	12	97*	1	0.9	1
Cc1cc(C)nc(NS(=O)(=O)c2ccc(NC(=O)c3ccc(S(=O)(=O)N4CCOCC4)cc3)cc2)n1	-10	-5	1	0.9	0.9
CN(C)C(=O)c1cn(-c2ccccc2)nc1-c1cc2ccccc2o1	0	4	2.5*	0.8	1.6
CCOc1ccc(-n2nnc3c(=O)n(CC(=O)N4CCCc5ccccc54)cnc32)cc1	5	55*	1	0.8	0.9
Cc1ccc(NC(=O)c2cnc(N3CCN(c4ccccn4)CC3)c3ccccc23)c(Br)c1	22	26	0.9	0.9	1
COC(=O)c1nc2n(n1)C(c1cc(OC)ccc1OC)C(C(=O)OC1CCCCC1)=C(C)N2 (centres undefined)	.	41	0.9	0.7	0.9
CCn1c(SCc2c(F)cccc2Cl)nnc1-c1ccco1	43	9	1	0.9	0.8
Cc1ccc(C(C)(C)C)c(OCCCn2ccnc2)c1	66*	43	1	0.9	1.1
CCOCCn1c(-c2ccc(OC)cc2)nc2ccccc21	16	43	1.1	1	1.1
O=C(c1ccc(S(=O)(=O)Cc2ccccc2Cl)c([N+](=O)[O-])c1)N1CCN(c2ccccn2)CC1	20	89*	0.9	0.9	1.2
O=C1N/C(=N\N=C\c2cccnc2)SC1Cc1ccc(SC(F)F)cc1 (centres undefined)	53	74*	1.2	1.2	1.1
c1ccc(C(c2nnnn2Cc2ccco2)N2CCN(c3nc4ccccc4s3)CC2)cc1 (centres undefined)	22	98*	0.9	0.9	0.9
CCC(C)NCCOCCSc1ccc(Cl)cc1 (centres undefined)	-8	97*	0.9	0.8	1
O=[N+]([O-])c1ccc(N/N=C/c2sc(N3CCOCC3)nc2-c2ccccc2)c(S(=O)(=O)Nc2ccc(Cl)cc2)c1	4	66*	1	0.9	1.1
CC(NC(=O)/C=C/c1ccco1)c1nc2ccccc2n1Cc1cccc(Cl)c1 (centres undefined)	4	28	1	0.9	0.9
CC(NC(=O)Nc1ccccc1F)C(C)(C)C (centres undefined)	-6	-1	1	0.9	0.9
Cc1onc(-c2ccccc2)c1C(=O)OCC(=O)Nc1ccc2c(c1)OCO2	10	2	1	0.8	1
COc1ccc(O[C@H]2C=C[C@@H](c3ccccc3)O[C@@H]2COC(=O)CC/C(C)=N/O[C@@H](C)CN2CCCCc3nc(C)c(C)cc32)cc1	67*	0	1	0.9	1.1
Cc1ccc(S(=O)(=O)N(C)C)cc1NS(=O)(=O)c1ccc(Cl)s1	0	69*	0.9	0.8	0.9
CC(C)(C)CC(C)(C)c1ccc(O)c(CN2CCN(CCC#N)CC2)c1	32	97*	1	0.8	1
CCC(=O)Nc1ccc(/C(C)=N\NC(=O)c2ccc(C)s2)cc1	-30	96*	1.1	0.9	1.1
O=C(COc1ccc(S(=O)(=O)NC2CCCCC2)cc1)N1CCN(c2cccc(Cl)c2)CC1	.	36	1.1	0.9	1
O=C(CCCCCN1C(=O)c2ccccc2C1=O)Oc1ccc2c3c(c(=O)oc2c1)CCC3	16	-4	1	1	0.9
O=c1c2ccccc2c(C=Nc2ccc(S(=O)(=O)N3CCCCC3)cc2)c(O)n1-c1ccc(Cl)cn1	-12	2	1.1	0.9	1
O=C(CCn1cnc(-c2ccccc2)c1-c1ccccc1)N/N=C/c1ccccc1O	-11	98*	0.9	0.7	1
SMILES	WT yeast gro inh	L major viab	PMI act hi M6P	Diaphorase act	PMI activator
COc1ccc(S(=O)(=O)Nc2cc(C)nn2-c2ccccc2)cc1	-9	-5	0.9	0.9	0.9
COc1cc(CNc2ccc(O)cc2)cc(Br)c1OCc1ccccc1F	13	4	0.4	0.6	0.7
CCCCCn1c(N2CCN(Cc3ccccc3)CC2)nc2c1c(=O)[nH]c(=O)n2C	10	100*	0.9	1	0.9
O=S(=O)(/C=C/c1ccccc1)N1CCN(Cc2ccc3c(c2)OCO3)CC1	56	85*	0.9	0.9	1
O=C(Nc1ccccc1O)c1c(O)c2c([nH]c1=O)CCCC2	49	-4	1	0.9	0.9
CC1(C)CC(=O)C2=C(C1)Nc1ccccc1NC2c1ccccn1 (centres undefined)	-2	-1	1	0.9	0.9
Brc1ccc2nc(-c3ccncc3)c(NC3CCCC3)n2c1	-4	34	0.9	0.8	0.9
COC(=O)C1NN=C(C(=O)c2ccc(Cl)cc2)C1c1ccc(OC)cc1 (centres undefined)	4	-7	1	0.9	1
COc1ccc(Cc2nnc(NC(=O)C(C)(C)C)s2)cc1	-5	-7	1.1	1	1
CC1Cc2ccccc2N1C(=O)COc1ccc2c(c1)OCO2 (centres undefined)	-3	13	1	1	1
CC(=O)N(C)c1ccc(NC(=O)/C=C/c2ccccc2Cl)cc1	11	60*	0.8	0.9	0.9
C/C(=N\NC(=O)CN1CCN(Cc2ccc(C)cc2)CC1)c1ccncc1	-18	-5	0.9	0.9	1
CN(c1ccccc1)S(=O)(=O)c1ccc(NC(=S)Nc2ccccc2)cc1	-7	93*	1	0.9	1
CCOc1ccc(CNC(=O)CCCOc2cc(=O)n(C)c3ccccc23)cc1	-14	3	1.1	0.9	1.1
O=C(COC(=O)CC(c1ccccc1)c1ccccc1)Nc1ccc(F)c(F)c1	59*	4	0.8	0.7	0.8
CN(C)c1ccc(C(=S)NC2CCCCC2)cc1	-1	-3	0.9	0.9	0.6
C=CCOc1ccc(CNc2ccc3[nH]c(=O)[nH]c3c2)cc1	-4	16	.	.	.
O=C(CNC(=O)c1cccc(F)c1)N/N=C/c1ccc([N+](=O)[O-])s1	-10	100*	0.8	0.7	0.9
CCN1CCN(Cc2c(O)ccc3c2O/C(=C\c2ccccc2)C3=O)CC1	3	8	0.9	1.1	1
COc1ccc(/C=C/C(=O)c2ccc3c4c(cccc24)CC3)cc1	13	10	0.9	0.9	0.8
Cc1ccc(N2C(=O)C(O)(C(F)(F)F)C3=C2CC(C)(C)CC3=O)cc1 (centres undefined)	-6	-3	1.1	1	1.1
Cc1ccc(CNCCC2=CCCCC2)cc1	6	70*	1	0.8	0.9
CC(CCc1ccco1)NC(=O)c1cccc2c1C(=O)N(C1CCCCC1)C2 (centres undefined)	60*	15	1	0.9	1
